Experimental data reported in ChEMBL document CHEMBL1135941, “Synthesis and biological activity of the new 5-fluorocytosine derivatives, 5'-deoxy-N-alkyloxycarbonyl-5-fluorocytosine-5'-carboxylic acid” (Bioorg Med Chem Lett, 2002).
In brackets after ≈: the same amount, converted by molar mass. Several values for one entry are separate records, joined by “and”; a condition that tells them apart may be missing. Equal entries are not always repeated.

Tests used:
A549 = assay: Inhibitory concentration of compound for cytotoxicity against […] human lung cells was determined; type: functional, cell-based
Summary of the method: (§1)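 MTT cytotoxicity assay on human cancer cell lines: A549 (lung), SK-OV-3 (ovarian), HCT15 (colon) and SK-MEL-2 (melanoma). Cells were incubated with compound for 3 days before the MTT read-out. Activity is reported as IC50 in μg/mL.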

HCT-15 = assay: Inhibitory concentration of compound for cytotoxicity against HCT15 human colon cells was determined; type: functional, cell-based; summary of the method: as §1
SK-OV-3 = assay: Inhibitory concentration of compound for cytotoxicity against SK-OV-3 human ovarian cells was determined; type: functional, cell-based; summary of the method: as §1
SK-MEL-2 = assay: Inhibitory concentration of compound for cytotoxicity against SK-MEL-2 human melanoma cells was determined; type: functional, cell-based; summary of the method: as §1
[1] = Toxicity by oral administration of single dose in mice; details: mouse, in vivo
Mus musculus [2] = assay: In vivo mean survival time of L1210 leukemic BDF1 mice when compound (0.67 mmol/kg/day) was administered orally
[3] = Toxicity by oral administration of single dose in mice for 21 days; details: mouse, in vivo, 504 h
Mus musculus [4] = assay: In vivo mean survival time of L1210 leukemic BDF1 mice when compound (0.016 mmol/kg/day) was administered orally
Mus musculus [5] = assay: In vivo mean survival time of L1210 leukemic BDF1 mice when compound (0.0032 mmol/kg/day) was administered orally
Mus musculus [6] = assay: Percent increase in life span of L1210 leukemic BDF1 mice when compound (0.15 nmol/kg/day) was administered intravenously; type: functional
Mus musculus [7] = assay: In vivo mean survival time of L1210 leukemic BDF1 mice when compound (0.23 nmol/kg/day) was administered intravenously; type: functional

## C#CCOC(=O)Nc1nc(=O)n(C2O[C@H](C(=O)O)[C@@H](O)[C@H]2O)cc1F (stereo partly specified)
A549
  IC50: 0.005 µg/mL (≈ 0.014 µM)
HCT-15
  IC50: 0.04 µg/mL (≈ 0.112 µM)
SK-OV-3
  IC50: 0.005 µg/mL (≈ 0.014 µM)
SK-MEL-2
  IC50: 0.007 µg/mL (≈ 0.0196 µM)
[1]
  LD50: 12 mg/kg

## CCCCCOC(=O)Nc1nc(=O)n(C2O[C@H](C(=O)O)[C@@H](O)[C@H]2O)cc1F (stereo partly specified)
A549
  IC50: 0.17 µg/mL (≈ 0.437 µM)
HCT-15
  IC50: 0.12 µg/mL (≈ 0.308 µM)
SK-OV-3
  IC50: 0.03 µg/mL (≈ 0.0771 µM)
SK-MEL-2
  IC50: 0.03 µg/mL (≈ 0.0771 µM)
Mus musculus [2]
  MST: 11.3 days

## O=C(Nc1nc(=O)n(C2O[C@H](C(=O)O)[C@@H](O)[C@H]2O)cc1F)Oc1ccccc1 (stereo partly specified)
A549
  IC50: 0.55 µg/mL (≈ 1.39 µM)
HCT-15
  IC50: 0.39 µg/mL (≈ 0.987 µM)
SK-OV-3
  IC50: 0.12 µg/mL (≈ 0.304 µM)
SK-MEL-2
  IC50: 0.1 µg/mL (≈ 0.253 µM)

## O=C(Nc1nc(=O)n(C2O[C@H](C(=O)O)[C@@H](O)[C@H]2O)cc1F)OCc1ccccc1 (stereo partly specified)
A549
  IC50: 0.37 µg/mL (≈ 0.904 µM)
HCT-15
  IC50: 0.17 µg/mL (≈ 0.415 µM)
SK-OV-3
  IC50: 0.07 µg/mL (≈ 0.171 µM)
SK-MEL-2
  IC50: 0.1 µg/mL (≈ 0.244 µM)

## CCOC(=O)Nc1nc(=O)n(C2O[C@H](C(=O)O)[C@@H](O)[C@H]2O)cc1F (stereo partly specified)
A549
  IC50: 0.49 µg/mL (≈ 1.41 µM)
HCT-15
  IC50: 0.47 µg/mL (≈ 1.35 µM)
SK-OV-3
  IC50: 0.16 µg/mL (≈ 0.461 µM)
SK-MEL-2
  IC50: 0.16 µg/mL (≈ 0.461 µM)

## C=CCOC(=O)Nc1nc(=O)n(C2O[C@H](C(=O)O)[C@@H](O)[C@H]2O)cc1F (stereo partly specified)
A549
  IC50: 0.04 µg/mL (≈ 0.111 µM)
HCT-15
  IC50: 0.032 µg/mL (≈ 0.0891 µM)
SK-OV-3
  IC50: 0.008 µg/mL (≈ 0.0223 µM)
SK-MEL-2
  IC50: 0.008 µg/mL (≈ 0.0223 µM)
[3]
  LD50: 22 mg/kg/day
[1]
  LD50: 650 mg/kg
Mus musculus [4]
  MST: 24.8 days
Mus musculus [5]
  MST: 22.1 days

## O=c1[nH]cc(F)c(=O)[nH]1 [FLUOROURACIL]
A549
  IC50: 0.26 µg/mL (≈ 2 µM)
HCT-15
  IC50: 0.11 µg/mL (≈ 0.846 µM)
Mus musculus [6]
  ILS: 87.5% and 62.5%
Mus musculus [7]
  MST: 16.5 days and 14.3 days
SK-OV-3
  IC50: 0.03 µg/mL (≈ 0.231 µM)
SK-MEL-2
  IC50: 0.63 µg/mL (≈ 4.84 µM)
